In data set [1] the target is DNA (cytosine-5)-methyltransferase 1 (Homo sapiens, UniProt P26358). Nature of the data set: Inhibition of recombinant human DNMT1 using poly(dl-dC) as substrate by hotspot assay. Particulars: read-out: IC50.
Data set [2] addresses T1, Histone H3 methyltransferase DOT1 variant d (Mus musculus) (UniProt Q679P4).
T1 sequence (whole entry): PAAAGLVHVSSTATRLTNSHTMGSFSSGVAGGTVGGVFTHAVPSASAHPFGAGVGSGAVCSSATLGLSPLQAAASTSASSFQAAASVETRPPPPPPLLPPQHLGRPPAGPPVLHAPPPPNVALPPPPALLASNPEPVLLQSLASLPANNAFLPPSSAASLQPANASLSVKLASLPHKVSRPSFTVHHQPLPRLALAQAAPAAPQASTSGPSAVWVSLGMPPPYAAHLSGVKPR
As to the kind of experiment: Inhibition of DOT1L in mouse bone marrow cell transformed with MLL-AF9 cells assessed as reduction in H3K79 methylation at 30 uM measured after 9 days by Western blot analysis relative to control. Particulars: time 9.0 day. The class given is cell-based. (A western blot detects proteins with antibodies after separation by electrophoresis.)

Data set [3] has as its system Bone marrow cell. Nature of the data set: Antiproliferative activity against mouse bone marrow cell transformed with MLL-AF9 assessed as reduction in cell growth measured after 11 days by hemocytometry. The class given is functional, cell-based. Particulars: 264 h.
The target in data set [4] is Protein arginine N-methyltransferase 3 (Homo sapiens, UniProt O60678). Nature of the data set: Inhibition of recombinant human PRMT3 using histone H4 as substrate by hotspot assay. Particulars: read-out: IC50.
Sequence of Protein arginine N-methyltransferase 3 (O60678 whole entry): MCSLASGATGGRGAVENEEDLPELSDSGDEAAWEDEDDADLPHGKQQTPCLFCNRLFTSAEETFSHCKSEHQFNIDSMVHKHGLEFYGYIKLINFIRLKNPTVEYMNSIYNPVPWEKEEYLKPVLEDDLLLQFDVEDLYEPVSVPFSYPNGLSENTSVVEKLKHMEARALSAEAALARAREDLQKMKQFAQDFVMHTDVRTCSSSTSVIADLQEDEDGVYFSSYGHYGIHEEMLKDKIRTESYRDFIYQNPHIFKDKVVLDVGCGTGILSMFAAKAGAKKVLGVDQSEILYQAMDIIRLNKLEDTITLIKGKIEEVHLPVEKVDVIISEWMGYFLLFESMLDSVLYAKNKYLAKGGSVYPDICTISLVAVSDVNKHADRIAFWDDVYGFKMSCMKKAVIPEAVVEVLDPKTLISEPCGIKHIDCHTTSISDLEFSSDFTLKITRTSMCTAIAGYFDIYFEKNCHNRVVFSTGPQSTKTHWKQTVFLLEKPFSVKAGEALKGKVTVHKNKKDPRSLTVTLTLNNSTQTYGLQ
The subject of data set [5] is Bone marrow cell. As to the kind of experiment: Induction of cell differentiation in mouse bone marrow cells transformed with MLL-AF9 assessed as change in morphology incubated for 6 days by Wright-Giemsa staining based inverted microscopy. The class given is functional. Particulars: dose 1-30 µM, time 6.0 day. Put shortly: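 Cells taken on day 6 of the proliferation culture (MLL-AF9 murine line, IMDM + 15% FBS + IL-3, re-dosed at each split, 0.3% DMSO). Cytospun onto slides, Wright-Giemsa stained, and imaged under bright field on an inverted microscope to assess morphology.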

Data set [6] addresses T2, Histone-lysine N-methyltransferase SETD7 (Homo sapiens, UniProt Q8WTS6).
T2 sequence (Q8WTS6 whole entry): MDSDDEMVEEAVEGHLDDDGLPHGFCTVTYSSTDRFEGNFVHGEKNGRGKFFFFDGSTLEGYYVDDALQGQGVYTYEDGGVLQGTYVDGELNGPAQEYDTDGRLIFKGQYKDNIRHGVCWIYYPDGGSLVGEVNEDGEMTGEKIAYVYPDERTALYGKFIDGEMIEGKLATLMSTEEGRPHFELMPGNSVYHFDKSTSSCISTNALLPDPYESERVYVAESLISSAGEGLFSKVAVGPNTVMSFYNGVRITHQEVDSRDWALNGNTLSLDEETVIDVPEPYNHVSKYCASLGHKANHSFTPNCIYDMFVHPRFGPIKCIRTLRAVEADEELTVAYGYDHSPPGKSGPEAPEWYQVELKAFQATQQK
Nature of the data set: Inhibition of recombinant human SET7/9 using core histone as substrate by hotspot assay.

The test system of data set [7] is Bone marrow cell. As to the kind of experiment: Antiproliferative activity against mouse bone marrow cell transformed with MLL-AF9 assessed as reduction in cell growth at 30 uM measured after 11 days by hemocytometry relative to control. The class given is functional. Particulars: 264 h, time 11 day.
Data set [8] concerns the target T3, Histone-lysine N-methyltransferase EHMT2 (Homo sapiens, UniProt Q96KQ7).
T3 sequence (Q96KQ7 whole entry): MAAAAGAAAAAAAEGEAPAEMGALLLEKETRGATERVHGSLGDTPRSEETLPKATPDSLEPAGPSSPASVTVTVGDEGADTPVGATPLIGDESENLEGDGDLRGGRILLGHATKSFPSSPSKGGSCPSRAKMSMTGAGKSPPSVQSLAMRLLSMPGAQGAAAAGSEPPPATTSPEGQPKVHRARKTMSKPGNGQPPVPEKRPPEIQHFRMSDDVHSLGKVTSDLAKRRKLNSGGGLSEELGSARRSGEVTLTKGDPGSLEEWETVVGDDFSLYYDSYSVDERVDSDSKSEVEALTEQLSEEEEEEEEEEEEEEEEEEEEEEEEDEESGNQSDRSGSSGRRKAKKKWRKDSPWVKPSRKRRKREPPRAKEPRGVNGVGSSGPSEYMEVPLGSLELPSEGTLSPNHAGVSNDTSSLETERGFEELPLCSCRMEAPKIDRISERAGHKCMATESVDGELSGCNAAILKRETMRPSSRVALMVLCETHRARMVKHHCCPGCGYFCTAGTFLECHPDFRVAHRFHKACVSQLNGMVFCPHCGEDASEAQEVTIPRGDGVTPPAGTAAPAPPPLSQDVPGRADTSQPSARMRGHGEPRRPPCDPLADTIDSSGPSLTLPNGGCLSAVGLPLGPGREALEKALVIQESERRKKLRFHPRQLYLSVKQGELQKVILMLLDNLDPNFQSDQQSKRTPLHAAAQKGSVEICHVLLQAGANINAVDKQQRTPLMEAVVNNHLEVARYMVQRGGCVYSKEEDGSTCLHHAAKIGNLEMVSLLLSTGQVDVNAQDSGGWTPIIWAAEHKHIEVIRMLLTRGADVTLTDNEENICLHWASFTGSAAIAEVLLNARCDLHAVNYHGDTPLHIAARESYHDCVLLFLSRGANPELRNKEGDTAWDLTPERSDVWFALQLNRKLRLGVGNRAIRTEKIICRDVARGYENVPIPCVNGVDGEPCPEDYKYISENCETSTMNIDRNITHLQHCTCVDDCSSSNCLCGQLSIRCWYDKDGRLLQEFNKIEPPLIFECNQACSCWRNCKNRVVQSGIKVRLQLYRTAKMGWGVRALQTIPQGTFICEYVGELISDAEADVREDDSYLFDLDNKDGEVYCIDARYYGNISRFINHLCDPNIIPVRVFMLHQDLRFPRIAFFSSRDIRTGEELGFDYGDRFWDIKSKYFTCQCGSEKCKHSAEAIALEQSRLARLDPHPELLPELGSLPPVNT
Nature of the data set: Inhibition of recombinant human G9a using histone H3 (1 to 21) as substrate by hotspot assay.

Data set [9] concerns the target Protein arginine N-methyltransferase 5 (Homo sapiens, UniProt O14744). As to the kind of experiment: Inhibition of recombinant human PRMT5 using histone H2A as substrate by hotspot assay. Particulars: read-out: IC50.
Data set [10] can be described thus: Aqueous solubility of compound. In kind it is physicochemical.
In data set [11] the test system is Bone marrow cell. As to the kind of experiment: Antiproliferative activity against mouse bone marrow cell transformed with MLL-AF9 assessed as reduction in cell growth measured after 6 days by hemocytometry. In kind it is functional, cell-based. Particulars: 144 h.
Data set [12] has as its target Protein arginine N-methyltransferase 8 (Homo sapiens, UniProt Q9NR22). As to the kind of experiment: Inhibition of recombinant human PRMT8 using histone H4 as substrate by hotspot assay.
Data set [13] addresses Histone-lysine N-methyltransferase EZH2 (Homo sapiens, UniProt Q15910). As to the kind of experiment: Inhibition of recombinant human EZH2 using core histone as substrate by hotspot assay.
The subject of data set [14] is Bone marrow cell. As to the kind of experiment: Antiproliferative activity against mouse bone marrow cell transformed with E2A-HLF assessed as reduction in cell growth at 1 to 30 uM measured after 15 days by hemocytometry. In kind it is functional, cell-based. Particulars: dose 1-30 µM, time 15.0 day.

The record followed here is ChEMBL document CHEMBL4680176, “Identification of DOT1L inhibitors by structure-based virtual screening adapted from a nucleoside-focused library” (Eur J Med Chem, 2020).

Values after ≈ are worked out from the molar mass of the structure shown. Active and inactive are the calls of the source. No cut-off for these calls is given here.

A word on the IC50: it is the concentration that gives 50% inhibition. The inhibition is the drop in the measured response relative to a control, in per cent. As usually defined, the solubility is how much of the substance goes into solution per volume. The low end stands for little dissolved substance, the high end for much dissolved substance.

Sequence of Protein arginine N-methyltransferase 5 (O14744 whole entry): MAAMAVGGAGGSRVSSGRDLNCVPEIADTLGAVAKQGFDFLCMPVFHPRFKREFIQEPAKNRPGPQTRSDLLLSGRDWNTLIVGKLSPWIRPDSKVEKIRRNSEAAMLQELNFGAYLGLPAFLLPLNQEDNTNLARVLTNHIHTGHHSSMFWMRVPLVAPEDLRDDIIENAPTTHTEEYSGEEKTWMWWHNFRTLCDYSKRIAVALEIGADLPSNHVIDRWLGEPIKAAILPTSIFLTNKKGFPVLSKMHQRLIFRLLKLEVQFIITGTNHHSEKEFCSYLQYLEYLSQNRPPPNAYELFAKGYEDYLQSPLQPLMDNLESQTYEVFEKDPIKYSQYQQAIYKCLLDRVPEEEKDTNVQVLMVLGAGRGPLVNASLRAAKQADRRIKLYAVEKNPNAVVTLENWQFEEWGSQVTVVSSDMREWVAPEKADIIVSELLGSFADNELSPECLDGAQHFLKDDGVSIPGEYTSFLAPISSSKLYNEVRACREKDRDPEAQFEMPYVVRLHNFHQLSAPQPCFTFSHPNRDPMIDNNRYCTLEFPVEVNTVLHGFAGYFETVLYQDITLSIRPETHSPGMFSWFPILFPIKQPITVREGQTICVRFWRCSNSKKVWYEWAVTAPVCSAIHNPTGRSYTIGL
Sequence of Protein arginine N-methyltransferase 8 (Q9NR22 whole entry): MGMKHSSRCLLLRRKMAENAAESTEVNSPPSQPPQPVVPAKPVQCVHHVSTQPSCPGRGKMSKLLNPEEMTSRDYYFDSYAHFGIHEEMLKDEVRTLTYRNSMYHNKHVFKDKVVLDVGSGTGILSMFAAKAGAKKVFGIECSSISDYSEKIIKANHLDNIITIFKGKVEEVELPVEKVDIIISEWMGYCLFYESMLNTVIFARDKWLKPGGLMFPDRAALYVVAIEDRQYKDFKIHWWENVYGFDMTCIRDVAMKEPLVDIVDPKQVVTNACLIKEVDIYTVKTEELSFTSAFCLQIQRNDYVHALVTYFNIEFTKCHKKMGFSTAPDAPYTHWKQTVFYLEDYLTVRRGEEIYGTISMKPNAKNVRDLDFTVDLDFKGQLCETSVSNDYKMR
Sequence of Histone-lysine N-methyltransferase EZH2 (Q15910 whole entry): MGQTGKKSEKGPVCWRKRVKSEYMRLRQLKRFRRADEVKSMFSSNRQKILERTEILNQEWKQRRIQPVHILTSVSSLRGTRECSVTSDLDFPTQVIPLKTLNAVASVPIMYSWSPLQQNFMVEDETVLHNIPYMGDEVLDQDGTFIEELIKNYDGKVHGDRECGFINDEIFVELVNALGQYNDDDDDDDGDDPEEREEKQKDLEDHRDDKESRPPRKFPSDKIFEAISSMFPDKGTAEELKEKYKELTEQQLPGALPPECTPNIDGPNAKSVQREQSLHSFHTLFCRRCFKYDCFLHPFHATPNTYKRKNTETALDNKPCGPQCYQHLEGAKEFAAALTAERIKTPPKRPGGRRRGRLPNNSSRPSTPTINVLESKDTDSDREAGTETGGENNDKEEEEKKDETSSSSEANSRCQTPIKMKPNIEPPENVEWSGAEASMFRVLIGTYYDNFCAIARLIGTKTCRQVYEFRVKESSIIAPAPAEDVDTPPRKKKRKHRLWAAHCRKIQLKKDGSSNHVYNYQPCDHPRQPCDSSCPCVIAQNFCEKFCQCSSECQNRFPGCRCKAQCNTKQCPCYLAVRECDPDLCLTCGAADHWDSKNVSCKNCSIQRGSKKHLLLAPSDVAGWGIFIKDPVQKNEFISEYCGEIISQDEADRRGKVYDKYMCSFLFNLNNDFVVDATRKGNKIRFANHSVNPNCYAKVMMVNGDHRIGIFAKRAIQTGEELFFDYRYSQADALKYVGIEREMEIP
Sequence of DNA (cytosine-5)-methyltransferase 1 (P26358 whole entry): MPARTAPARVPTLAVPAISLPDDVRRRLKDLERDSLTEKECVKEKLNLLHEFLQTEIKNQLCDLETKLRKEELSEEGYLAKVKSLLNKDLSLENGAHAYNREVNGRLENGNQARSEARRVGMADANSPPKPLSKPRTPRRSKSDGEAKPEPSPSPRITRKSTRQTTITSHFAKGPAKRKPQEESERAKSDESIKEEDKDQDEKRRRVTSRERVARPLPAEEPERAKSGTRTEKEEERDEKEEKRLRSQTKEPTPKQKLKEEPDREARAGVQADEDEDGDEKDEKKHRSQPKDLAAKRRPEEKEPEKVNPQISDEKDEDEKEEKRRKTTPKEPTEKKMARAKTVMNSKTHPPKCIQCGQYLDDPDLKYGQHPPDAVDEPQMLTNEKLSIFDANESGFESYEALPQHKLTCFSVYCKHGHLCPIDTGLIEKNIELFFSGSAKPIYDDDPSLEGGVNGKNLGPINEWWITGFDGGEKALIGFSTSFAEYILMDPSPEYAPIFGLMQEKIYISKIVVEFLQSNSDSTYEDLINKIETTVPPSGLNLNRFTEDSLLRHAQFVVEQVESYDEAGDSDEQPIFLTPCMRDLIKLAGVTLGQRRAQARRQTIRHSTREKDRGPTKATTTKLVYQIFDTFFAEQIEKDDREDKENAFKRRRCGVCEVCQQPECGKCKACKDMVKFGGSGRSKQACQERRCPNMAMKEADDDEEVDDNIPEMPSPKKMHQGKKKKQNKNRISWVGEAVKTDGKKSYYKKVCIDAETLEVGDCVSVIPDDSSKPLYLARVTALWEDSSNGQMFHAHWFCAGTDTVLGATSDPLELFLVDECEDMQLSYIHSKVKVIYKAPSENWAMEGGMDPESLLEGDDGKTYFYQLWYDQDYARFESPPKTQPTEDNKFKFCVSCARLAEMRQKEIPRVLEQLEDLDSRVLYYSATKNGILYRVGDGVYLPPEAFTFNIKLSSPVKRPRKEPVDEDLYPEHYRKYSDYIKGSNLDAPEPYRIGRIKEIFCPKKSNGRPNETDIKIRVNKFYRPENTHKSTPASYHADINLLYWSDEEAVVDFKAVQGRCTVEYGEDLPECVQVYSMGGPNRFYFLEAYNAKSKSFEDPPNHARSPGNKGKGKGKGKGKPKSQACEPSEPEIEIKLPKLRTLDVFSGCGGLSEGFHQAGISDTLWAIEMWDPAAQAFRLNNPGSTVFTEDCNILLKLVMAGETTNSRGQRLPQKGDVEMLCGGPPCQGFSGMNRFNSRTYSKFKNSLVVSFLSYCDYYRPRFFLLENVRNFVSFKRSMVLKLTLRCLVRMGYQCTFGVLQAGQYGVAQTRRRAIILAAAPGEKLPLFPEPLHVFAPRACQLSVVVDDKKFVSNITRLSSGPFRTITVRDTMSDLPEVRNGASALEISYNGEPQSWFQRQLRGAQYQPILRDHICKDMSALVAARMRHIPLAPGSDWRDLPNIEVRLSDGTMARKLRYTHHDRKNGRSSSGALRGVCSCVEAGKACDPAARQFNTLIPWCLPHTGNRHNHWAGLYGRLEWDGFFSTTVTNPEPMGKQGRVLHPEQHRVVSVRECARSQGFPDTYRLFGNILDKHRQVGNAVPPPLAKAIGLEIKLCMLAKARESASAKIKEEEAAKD

Turning to `CC(C)(C)c1ccc(NC(=O)c2ncn(CC(=O)NCCn3ccc4c(N)ncnc43)n2)cc1`, the IC50 in data set [1] is 248 µM; in the data set with Bone marrow cell [3] it was 1 µM; in data set [4] it was 115 µM; in [6], “Not Active”; in data set [8], “Not Active”; in data set [9] it was 165 µM. For the same compound, the half-maximal inhibitory concentration (IC50) in the data set with Bone marrow cell [11] was 8.8 µM; in data set [12] it was over 250 µM; in data set [13], “Not Active”. In data set [2], the inhibition worked out at 100%. The Activity entry in the data set on Bone marrow cell [5] was “Dose-dependent effect”. For the same compound, the inhibition at 30 µM with Bone marrow cell [7] worked out at 100%. Also, the concentration in solution in data set [10] (solubility) came to 687 µM (≈ 317 µg/mL). Further, the inhibition entry with Bone marrow cell [14] was “inactive”.
